Experiment [1] has as its system Rattus norvegicus. Description: Antidiabetic activity in glucose loaded albino Sprague-Dawley rat model assessed as decrease in blood glucose level at 100 mg/kg, po. It counts as functional. A digest of the protocol: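 Rats in groups of five were bled at baseline, then gavaged with test sample at 100 mg/kg. A glucose load of 2 g/kg was given 30 min later. Blood was collected at 30, 60, 90 and 120 min.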

Experiment [2] has as its system Syrian golden hamster. Description: Inhibition of cholesterol level in Syrian golden hamster at 300 umol/kg after 10 days. Conditions: Mesocricetus auratus, 240 h. It counts as functional.
Experiment [3] has as its system Syrian golden hamster. The experiment in a line: Inhibition of triglyceride level in Syrian golden hamster at 300 umol/kg after 10 days. It counts as functional. Conditions: Mesocricetus auratus, 240 h.
Experiment [4] addresses T1, Peroxisome proliferator-activated receptor alpha (Homo sapiens) (UniProt Q07869).
T1 sequence (whole entry): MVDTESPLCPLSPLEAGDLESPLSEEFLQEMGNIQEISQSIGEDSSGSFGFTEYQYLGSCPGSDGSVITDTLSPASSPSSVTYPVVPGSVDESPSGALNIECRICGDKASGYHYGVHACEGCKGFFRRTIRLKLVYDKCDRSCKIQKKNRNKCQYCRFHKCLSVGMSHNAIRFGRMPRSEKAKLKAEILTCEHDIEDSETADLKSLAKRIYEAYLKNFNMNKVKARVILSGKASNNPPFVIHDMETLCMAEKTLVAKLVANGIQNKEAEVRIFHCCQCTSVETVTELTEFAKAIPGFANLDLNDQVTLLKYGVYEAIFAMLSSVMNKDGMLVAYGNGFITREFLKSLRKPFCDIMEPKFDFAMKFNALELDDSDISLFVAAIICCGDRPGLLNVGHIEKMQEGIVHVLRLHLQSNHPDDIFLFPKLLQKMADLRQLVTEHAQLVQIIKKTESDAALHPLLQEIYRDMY
Description: Inhibition of PPARalpha at 50 uM.

For experiment [5], the target named is T2, Peroxisome proliferator-activated receptor gamma (Homo sapiens, UniProt P37231).
T2 sequence (P37231 whole entry): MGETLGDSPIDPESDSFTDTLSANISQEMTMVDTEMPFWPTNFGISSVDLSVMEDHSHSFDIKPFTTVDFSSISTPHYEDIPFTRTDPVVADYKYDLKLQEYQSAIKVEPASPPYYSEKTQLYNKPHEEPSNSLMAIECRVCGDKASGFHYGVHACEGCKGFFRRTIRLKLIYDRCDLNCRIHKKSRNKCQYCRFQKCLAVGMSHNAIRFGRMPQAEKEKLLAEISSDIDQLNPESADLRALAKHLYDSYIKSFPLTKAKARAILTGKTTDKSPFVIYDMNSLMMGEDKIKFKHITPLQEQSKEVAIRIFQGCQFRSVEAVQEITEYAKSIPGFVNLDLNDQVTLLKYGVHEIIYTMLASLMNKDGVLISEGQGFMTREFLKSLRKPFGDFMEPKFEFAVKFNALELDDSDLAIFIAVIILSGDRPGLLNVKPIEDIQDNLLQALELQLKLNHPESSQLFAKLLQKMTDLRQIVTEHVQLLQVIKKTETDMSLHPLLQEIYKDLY
The experiment in a line: Binding affinity at PPARgamma.

Experiment [6] relates to Rattus norvegicus. The experiment in a line: Antidiabetic activity in streptozotocin-induced diabetic albino Sprague-Dawley rat model assessed as decrease in blood glucose level at 100 mg/kg, po. It is filed as functional. The procedure, abridged:
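Overnight-fasted rats received streptozotocin 60 mg/kg i.p. in 100 mM citrate buffer, pH 4.5. After 48 h, animals with glucometer glucose of 200–400 mg/dl were grouped (n=6). Sample in 1% gum acacia was given orally at 100 mg/kg; controls received vehicle.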

The test system of experiment [7] is Mus musculus. The experiment in a line: Antidiabetic activity in db/db mouse at 100 mg/kg after 5 hrs on day 3. It counts as functional.
In experiment [8] the test system is Rattus norvegicus. The experiment in a line: Inhibition of triglyceride level in triton treated Charles Foster rat at 100 mg/kg, po. It is filed as functional. The procedure, abridged: (§1)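 Male Charles Foster rats (200–225 g) were used, six per group. They received Triton WR-1339 200 mg/kg i.p. together with oral compound at 100 mg/kg in 2% aqueous gum acacia, over 18 h; vehicle controls were included. Rats were then fasted overnight and bled retro-orbitally. Serum total cholesterol, phospholipids and triglyceride were assayed.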

Experiment [9] concerns Syrian golden hamster. The experiment in a line: Inhibition of HDL level in Syrian golden hamster at 300 umol/kg after 10 days. The settings on record: Mesocricetus auratus, 240 h. It is filed as functional.
Experiment [10] concerns Rattus norvegicus. Description: Antidiabetic activity in sucrose challenged streptozotocin-induced diabetic albino Sprague-Dawley rat model assessed as decrease in blood glucose level at 100 mg/kg, po. It is filed as functional. A digest of the protocol:
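Diabetes was induced in overnight-fasted rats with streptozotocin 60 mg/kg i.p. in 100 mM citrate buffer, pH 4.5. Rats with glucose of 150–250 mg/dl at 48 h were selected. A sucrose load of 2.5 g/kg was given 30 min after oral dosing. Glucose was measured at 30–300 min and 24 h. Food was withheld, water allowed.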

The target in experiment [11] is T3, Peroxisome proliferator-activated receptor delta (Homo sapiens) (UniProt Q03181).
T3 sequence (whole entry): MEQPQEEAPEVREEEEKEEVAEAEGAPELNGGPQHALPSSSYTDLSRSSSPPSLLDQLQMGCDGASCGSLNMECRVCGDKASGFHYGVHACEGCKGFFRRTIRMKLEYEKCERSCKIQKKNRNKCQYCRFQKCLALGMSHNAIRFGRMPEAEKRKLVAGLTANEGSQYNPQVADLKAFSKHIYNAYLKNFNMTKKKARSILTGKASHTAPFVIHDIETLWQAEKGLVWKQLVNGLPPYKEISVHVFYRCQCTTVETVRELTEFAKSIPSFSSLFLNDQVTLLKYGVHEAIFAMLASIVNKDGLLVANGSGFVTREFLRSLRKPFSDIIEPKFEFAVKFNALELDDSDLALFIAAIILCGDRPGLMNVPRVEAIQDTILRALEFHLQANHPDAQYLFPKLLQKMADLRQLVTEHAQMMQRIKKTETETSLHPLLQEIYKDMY
The experiment in a line: Inhibition of PPARdelta at 3 uM.

For experiment [12], the system named is Rattus norvegicus. Description: Antidiabetic activity in sucrose loaded albino Sprague-Dawley rat model assessed as decrease in blood glucose level at 100 mg/kg, po. It is filed as functional. A digest of the protocol:
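Male Sprague–Dawley rats were fasted overnight and used in groups of five. Baseline blood was taken, then test sample was gavaged at 100 mg/kg. A sucrose load of […] followed 30 min later.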

Experiment [13] has as its system Rattus norvegicus. Description: Inhibition of phospholipids level in triton treated Charles Foster rat at 100 mg/kg, po. It is filed as functional. The procedure, abridged: as §1
Experiment [14] deals with Syrian golden hamster. The experiment in a line: Inhibition of glycerol level in Syrian golden hamster at 300 umol/kg after 10 days. It is filed as functional. Conditions: Mesocricetus auratus, 240 h.
For experiment [15], the system named is Syrian golden hamster. Description: Inhibition of glucose level in Syrian golden hamster at 300 umol/kg after 10 days. It is filed as functional. The settings on record: Mesocricetus auratus, 240 h.
The test system of experiment [16] is Rattus norvegicus. The experiment in a line: Inhibition of cholesterol level in triton treated Charles Foster rat at 100 mg/kg, po. It counts as functional. A digest of the protocol:
as §1

The test system of experiment [17] is Mus musculus. Description: Antidiabetic activity in db/db mouse at 100 mg/kg after 24 hrs on day 3. It counts as functional.
Experiment [18] concerns Syrian golden hamster. The experiment in a line: Inhibition of free fatty acids level in Syrian golden hamster at 300 umol/kg after 10 days. The settings on record: Mesocricetus auratus, 240 h. It is filed as functional.

One may read the inhibition in vivo as how much of the control response was suppressed. A word on the inhibition: it is the relative decrease from the control value, in per cent. Read a low inhibition as a weak effect. Broadly, the EC50 is the concentration giving half of the maximal effect. High values mean a need for much substance, low ones an effect from little substance. Regarding `c1ccc(CNCCOc2ccc3ccccc3c2)cc1`, the inhibition in vivo at 100 mg/kg with Rattus norvegicus [1] came to 37.6%; in the experiment with Rattus norvegicus [6] it was 13%; with Mus musculus [7] it was 7%; in the experiment with Rattus norvegicus [8] it was 37%; in the experiment on Rattus norvegicus [10], 69.5%; in the experiment with Rattus norvegicus [12] it was 64%. Further, the inhibition in vivo at 100 mg/kg with Rattus norvegicus [13] worked out at 34%; in the experiment on Rattus norvegicus [16] it was 31%; with Mus musculus [17], 11.6%. For the same molecule, the inhibition in vivo at 300 µmol/kg in the experiment on Syrian golden hamster [2] turned out to be 14%; in the experiment with Syrian golden hamster [3], 37%; in the experiment with Syrian golden hamster [9], 13%; with Syrian golden hamster [14] it was 10%; in the experiment on Syrian golden hamster [15], 9.5%. Besides, the inhibition was 36.2% in experiment [4] and 31.3% in experiment [11]. The same molecule had an EC50 in experiment [5] of 0.4 µM.

`Cc1ccc(S(=O)(=O)NC(=O)NN2CC3CCCC3C2)cc1` (stereo not drawn) [GLICLAZIDE]: the inhibition in vivo at 100 mg/kg stood at 27.7% in the experiment on Rattus norvegicus [6] and 44.8% in the experiment with Rattus norvegicus [12].

On to `COc1ccc(N(CCCOc2ccc3ccccc3c2)CC(=O)O)cc1`, for which the inhibition in vivo at 100 mg/kg came out at 15.5% in the experiment with Rattus norvegicus [1]; 13% with Rattus norvegicus [8]; 21.5% in the experiment with Rattus norvegicus [12]; 16.9% in the experiment with Rattus norvegicus [13]; 23.8% with Rattus norvegicus [16]. Besides, the inhibition in vivo at 300 µmol/kg was found to be 21% in the experiment with Syrian golden hamster [2]; 44% with Syrian golden hamster [3]; 11% with Syrian golden hamster [9]; 23% in the experiment on Syrian golden hamster [14]; 22% in the experiment on Syrian golden hamster [15]. Moreover, the inhibition came out at 25.4% in experiment [4] and 20.2% in experiment [11].

Regarding `CCOC(=O)CN(CCCOc1ccc2ccccc2c1)c1ccc(OC)cc1`, the inhibition in vivo at 100 mg/kg came to 25.9% in the experiment with Rattus norvegicus [1]; 6.9% with Rattus norvegicus [6]; 12% in the experiment with Mus musculus [7]; 15% in the experiment with Rattus norvegicus [8]; 5.6% with Rattus norvegicus [10]; 45.4% with Rattus norvegicus [12]. Also, the figures for the inhibition in vivo at 100 mg/kg in the experiment on Rattus norvegicus [13], in the experiment with Rattus norvegicus [16] and in the experiment on Mus musculus [17] were 26%, 21.2% and 15.4%, respectively. Besides, the inhibition in vivo at 300 µmol/kg in the experiment on Syrian golden hamster [2] is 22%; with Syrian golden hamster [18], 48%; in the experiment on Syrian golden hamster [3], 68%; with Syrian golden hamster [9], 16%; in the experiment with Syrian golden hamster [14], 7.3%; in the experiment on Syrian golden hamster [15] it was 34%. Further, the inhibition stood at 33.5% in experiment [4] and 29.6% in experiment [11]. Besides, in [5], the response was half-maximal at 4.8 µM (EC50).

For the molecule `COc1ccc(Cl)cc1C(=O)NCCc1ccc(S(=O)(=O)NC(=O)NC2CCCCC2)cc1` [GLYBURIDE], the inhibition in vivo at 100 mg/kg was found to be 32.8% in the experiment with Rattus norvegicus [6] and 33.9% in the experiment on Rattus norvegicus [12].

For the molecule `COc1ccc(NCCCOc2ccc3ccccc3c2)cc1`, the inhibition in vivo at 100 mg/kg with Rattus norvegicus [1] was 33.6%; in the experiment with Rattus norvegicus [6] it was 28.5%; in the experiment with Mus musculus [7], 22.4%; with Rattus norvegicus [8] it was 28%; with Rattus norvegicus [10], 73.8%; with Rattus norvegicus [12], 31%. Besides, the values for the inhibition in vivo at 100 mg/kg in the experiment on Rattus norvegicus [13], in the experiment with Rattus norvegicus [16] and in the experiment with Mus musculus [17] were 38%, 32.4% and 28.9%, respectively. Besides, the inhibition in vivo at 300 µmol/kg in the experiment on Syrian golden hamster [2] came to 14%; in the experiment on Syrian golden hamster [3], 48%; in the experiment on Syrian golden hamster [9] it was 15%; in the experiment with Syrian golden hamster [14], 14%; with Syrian golden hamster [15], 31%. The inhibition in experiment [4] is 44.5%; in [11], 42.6%. In experiment [5], the midpoint of the response, the EC50, lay at 33.8 µM.

These data come from ChEMBL document CHEMBL1142330, “Omega-(2-Naphthyloxy) amino alkanes as a novel class of anti-hyperglycemic and lipid lowering agents” (Bioorg Med Chem, 2008).
